Screens: PubChem BioAssay, several laboratories
Furin inhibitor: human furin inhibitors, primary screen, biochemical, fluorescence intensity; P09958; purified furin, fluorogenic substrate cleavage; inhibition, % at 20 µM or 30 µM; 0.061% of 220,000 active; AID 463115, 2010; in the data active = inhibition above about 25%
FXIIa inh: human FXIIa protease inhibitors, primary screen, biochemical, 1536-well; Coagulation factor XII (Homo sapiens), P00748; purified FXIIa, Boc-QGR-AMC fluorogenic substrate, 2 h; inhibition, % at 5 µM; 0.3% of 220,000 active; AID 800, 2007; in the data active = inhibition above about 40%;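 also: 0% = enzyme with no compound and 100% = blank without enzyme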
KLK5 inh: human KLK5 protease inhibitors, primary screen, biochemical, 1536-well; Kallikrein-5 (Homo sapiens), Q9Y337; recombinant hK5, fluorogenic AMC substrate cleavage; inhibition, % at 5 µM; 0.59% of 210,000 active;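 active = inhibition of 40% or more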;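 also: 0% = enzyme controls without compound and 100% = no-enzyme blanks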
Thrombin inh: human alpha-thrombin inhibitors, primary screen, counter-screen for coagulation protease inhibitor project, biochemical, 1536-well, fluorogenic AMC substrate. Boc-VPR-AMC fluorogenic substrate cleavage. Prothrombin (Homo sapiens), P00734. 0.26% of 220,000 active. AID 1046, 2008. inhibition, % at 5 µM;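 active = inhibition at or above 40%; inactive = inhibition below 40%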;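 also: 0% = enzyme with no compound and 100% = wells without enzyme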
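System – human alpha-thrombin protein · Reagent – Boc-VPR-AMC substrate, 15 µM final · Compound – 5 µM single dose in 0.2% DMSO · Schedule – reaction at room temperature · Technique – AMC fluorescence at 355 nm excitation and 460 nm emission · Read-out basis – % inhibition relative to enzyme controls and enzyme-free blanks · Control set – no-compound enzyme wells and no-enzyme blanks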
FXIa inh: human FXIa protease inhibitors, primary screen, biochemical, 1536-well; Coagulation factor XI (Homo sapiens), P03951; purified FXIa, Boc-Glu-Ala-Arg-AMC fluorogenic substrate; inhibition, % at 5 µM; 0.14% of 220,000 active; AID 798, 2007;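 active = inhibition of at least 40%; inactive = inhibition below 40%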;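 also: fluorescence of freed AMC excited at 355 nm; 0% = enzyme without compound and 100% = no enzyme blank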
Target sequence (P03951 19-387 limits assumed): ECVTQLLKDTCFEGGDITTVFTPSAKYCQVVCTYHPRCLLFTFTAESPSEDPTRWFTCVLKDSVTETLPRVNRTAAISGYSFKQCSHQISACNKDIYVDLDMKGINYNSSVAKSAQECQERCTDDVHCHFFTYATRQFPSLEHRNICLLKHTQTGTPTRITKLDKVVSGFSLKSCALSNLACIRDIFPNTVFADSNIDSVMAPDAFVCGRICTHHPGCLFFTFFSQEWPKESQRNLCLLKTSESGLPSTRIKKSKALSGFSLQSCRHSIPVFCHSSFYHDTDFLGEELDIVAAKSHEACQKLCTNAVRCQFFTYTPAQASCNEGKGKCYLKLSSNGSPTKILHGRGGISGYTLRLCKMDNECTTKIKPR
Target sequence (P03951 388-625 limits assumed): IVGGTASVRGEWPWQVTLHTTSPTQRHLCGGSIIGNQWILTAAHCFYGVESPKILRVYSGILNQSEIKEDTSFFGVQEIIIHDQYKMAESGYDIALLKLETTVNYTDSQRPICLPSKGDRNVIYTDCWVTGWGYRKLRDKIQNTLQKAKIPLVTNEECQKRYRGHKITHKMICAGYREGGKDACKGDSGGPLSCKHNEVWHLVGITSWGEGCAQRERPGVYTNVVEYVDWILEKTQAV
* marks the source's active call; other numbers are inactive results; / = no result shown. Rows were chosen to be rich in hits. Some 1.1% of all compounds tested hit in one or more screens of this group.

SMILES	Furin inhibitor	FXIIa inh	KLK5 inh	Thrombin inh	FXIa inh
CS(=O)(=O)c1ccc(-c2nn[nH]n2)cc1	-11.0	0.5	-7.7	-5.5	-3.9
Cc1ccc(Cl)cc1N1CCN(C(=O)COc2ccc(S(=O)(=O)NC(C)C)cc2)CC1	-28.8	22.3	46.3*	20.0	16.8
Cc1cc(C)cc(NC(=O)c2ccc(Cn3nc(C)c(Cl)c3C)o2)c1	-4.4	30.6	120.4*	21.2	4.4
O=S(=O)(Nc1ccccc1)c1ccc(-c2csnn2)cc1	-2.9	43.4*	25.8	18.5	26.3
CC1=C/C(=N\NC(=S)Nc2cccnc2)CC(C)(C)C1	-2.1	22.5	13.2	4.0	40.4*
Cc1cc(C)nc(SCCS(=O)(=O)Cc2ccccc2)n1	-17.9	19.9	114.9*	20.6	8.2
CCOc1ccc(C(=O)NCc2ccco2)cc1	-16.2	3.9	-0.8	0.0	-16.3
Cc1cc(=O)n2c(n1)SCOC2	-6.7	42.8*	35.0	4.8	20.8
CCOC(=O)C(=CNc1cccc(C)c1C)C(=O)OCC	-1.8	18.8	7.2	45.1*	-8.8
CCOC(=O)c1c(C)[nH]c(C)c1C(=O)COC(=O)/C=C/c1cccc(F)c1	-13.8	37.8	52.2*	12.4	8.0
O=C(O)CCC(=O)N1N=C(c2ccccc2)CC1c1cccs1 (stereo not given)	-15.5	10.2	2.9	1.5	3.7
C=CCc1c(C)[nH]c2c(OC)cccc2c1=S	-4.3	29.3	46.1*	20.4	25.8
CCOc1ccc(CSCCNC(=S)Nc2ccccc2)cc1	-16.4	-5.7	50.7*	19.6	1.1
CC(Sc1nnc2ccccn12)C(=O)Nc1ccc(Cl)cn1 (stereo not given)	-17.5	16.9	-7.8	-6.4	0.8
COC(=O)c1ccccc1NC(=O)c1cc2nc(C3CC3)cc(C(F)(F)F)n2n1	-15.9	6.6	-17.1	-3.2	-12.3
Cc1cc(N2CCN(c3ccccc3)CC2)nc(-c2ccccc2)n1	-4.0	22.7	65.3*	83.3*	3.2
CCOC(=O)Cn1c(=O)oc2cc(S(=O)(=O)NCCc3ccc(C)cc3)ccc21	-15.2	18.1	57.8*	56.9*	21.5
Cc1nccn1-c1cc(C(C)(C)C)nc2c(-c3ccccc3)cnn12	-6.7	2.5	-17.8	-11.4	-3.4
CCOC(=O)C(=O)N(Nc1ccc(C)cc1)c1ccc(C)cc1	5.0	24.3	33.6	10.5	50.0*
O=S(=O)(NC1c2cccc3cccc(c23)C1Sc1ncccn1)c1ccccc1 (stereo not given)	-11.0	1.9	-7.7	-6.6	0.5
Cc1nc(SCC(=O)NNC(=O)c2cccs2)[nH]c(=O)c1C	-27.2	10.4	3.6	-4.4	-0.7
CCSc1nnc(NC(=O)C2CC(=O)N(Cc3ccccc3)C2)s1 (stereo not given)	-32.5	14.4	10.4	5.4	3.1
CC12CCC(c3c(C(=O)O)nn(-c4ccc(F)cc4)c31)C2(C)C (stereo not given)	-17.3	22.1	-3.5	4.9	4.7
N#C/C(=N\Nc1ccc(Cl)cc1)C(N)=S	-2.3	4.2	-4.0	-9.2	-1.1
O=C(O)/C=C/C(=O)Nc1cccnc1	-17.8	11.3	71.8*	30.6	15.7
SMILES	Furin inhibitor	FXIIa inh	KLK5 inh	Thrombin inh	FXIa inh
O=C(NC1CCCC1)C1CC1c1ccccc1 (stereo not given)	25.4*	12.2	-17.3	4.0	1.3
CCN(CCNS(=O)(=O)c1ccc2c(c1)oc(=O)n2C)c1ccccc1	-35.4	5.7	42.0*	-4.7	-2.2
CCOCCn1c(-c2ccc(OC)cc2)nc2ccccc21	-4.1	53.6*	41.7*	19.1	17.6
CCn1c(SCC(=O)Nc2cc(F)ccc2C)nnc1-c1ccccc1O	32.2*	19.0	-12.2	2.0	1.5
O=C1c2ccc(-c3ccc4c(c3)C(=O)N(CCO)C4=O)cc2C(=O)N1CCO	-10.0	25.0	45.5*	9.5	53.1*
CC(C)(C)NC(=O)c1cccc(NC(=O)c2ccc(NC(=O)c3ccco3)cc2)c1	-11.7	4.9	0.4	-2.0	-7.8
Cc1cc(C)cc(OCC(=O)Nc2ccc(N3CCCC3)cc2)c1	-25.4	45.2*	5.5	1.8	15.9
CCOC(=O)C1CCCN(C(=O)c2cc3ncc(Br)cn3n2)C1 (stereo not given)	-22.3	28.1	47.6*	17.4	12.7
Cc1onc(-c2ccc(Cl)cc2Cl)c1-c1csc(COc2ccccc2)n1	-10.1	5.6	9.8	0.1	7.6
O=C(CCNC(=O)c1ccc(Br)o1)NC1CCCC1	-11.2	9.0	1.4	-4.2	-2.4
COc1cccc(NC(=S)N(CCCN2CCCC2)Cc2ccco2)c1	-30.3	10.2	3.1	95.1*	-0.5
CCOC(=O)CC(c1ccc([N+](=O)[O-])cc1)n1c(C)ccc1C (stereo not given)	-21.6	-2.6	-16.7	0.3	-3.3
Cc1ccccc1C(=O)NC1CC(C)(C)NC(C)(C)C1	-21.8	16.9	57.9*	33.1	2.8
Cc1ccc(CSc2nnc(-c3ccncc3)n2CC2CCCO2)cc1 (stereo not given)	-4.4	25.9	80.8*	18.9	8.5
O=C1c2ccccc2NC(c2cccc(O)c2)N1Cc1ccco1 (stereo not given)	-22.3	4.1	-2.3	-4.0	2.1
CC(C)Cc1cc(C(=O)NCCN2CCOCC2)no1	-28.7	0.4	44.2*	22.8	4.9
C=C(C)c1cccc(C(C)(C)NC(=O)Nc2ccc(C(C)=O)cc2)c1	-14.1	10.9	71.8*	35.6	12.3
CCOc1ccc(OCC)c(NC(=O)CCS(=O)(=O)c2ccc(Br)s2)c1	-31.6	5.0	-4.0	43.3*	-5.2
COc1ccc(-c2cc(C(F)(F)F)c(C#N)c(SCC(=O)O)n2)cc1OC	1.1	18.2	48.5*	9.2	35.2
S=C(NCC1CCCO1)Nc1cccc(Cl)c1 (stereo not given)	-20.3	4.0	-3.2	2.9	-4.2
COc1ccc(NC(=O)c2cccnc2N2CCCCC2)cc1	-14.0	7.0	-26.0	2.1	8.2
CN(C)C(=O)C[n+]1cccc(/C=N/O)c1	-5.0	-3.4	-9.3	-6.2	-9.1
COc1cc2[nH]c(Cl)c([N+](=O)[O-])c2cc1OC	-11.8	7.9	3.3	0.9	3.5
